Test results published in ChEMBL document CHEMBL1123529, “Analogues of substance P. Peptides containing D-amino acid residues in various positions of substance P and displaying agonist or receptor selective antagonist effects” (1986).
Values joined by “and” are separate entries in the source; they are usually repeats but may differ in a detail not shown here. Equal entries are not always repeated.

Columns and labels:
[1] = biological target: Substance-P receptor (Cavia porcellus) (UniProt P30547); test: Evaluated in vitro for percent agonist activity in guinea pig ileum (substance P receptor); assay type: functional, tissue-based
Substance-P receptor (Cavia porcellus), sequence (P30547 whole entry): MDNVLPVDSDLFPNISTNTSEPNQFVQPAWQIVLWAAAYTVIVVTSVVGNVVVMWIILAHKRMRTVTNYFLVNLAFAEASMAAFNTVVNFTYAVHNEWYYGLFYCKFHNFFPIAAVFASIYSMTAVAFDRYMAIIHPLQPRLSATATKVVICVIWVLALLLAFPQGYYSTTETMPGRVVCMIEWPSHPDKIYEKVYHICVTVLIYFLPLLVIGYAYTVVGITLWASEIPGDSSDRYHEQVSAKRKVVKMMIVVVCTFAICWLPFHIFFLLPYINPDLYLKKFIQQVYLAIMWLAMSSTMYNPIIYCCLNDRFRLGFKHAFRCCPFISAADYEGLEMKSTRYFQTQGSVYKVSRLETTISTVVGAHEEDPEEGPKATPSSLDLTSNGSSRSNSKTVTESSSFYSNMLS

[2] = In vitro antagonistic activity against Substance P on guinea pig ileum at concentration of 10 uM.; assay type: functional, Cavia porcellus
Method in brief: (§1)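 Dose-response curves used a 3-min cycle with 1-min contact and washout, with SP or SP(6-11)-hexapeptide as agonist. Dose ratio is the agonist EC50 with antagonist divided by the EC50 alone. At least two preparations per compound; ratios under 2 were considered insignificant.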

[3] = In vitro antagonistic activity against Substance P(6-11) in guinea pig ileum at concentration of 10 uM.; assay type: functional, Cavia porcellus; method in brief: as §1
[4] = biological target: Substance-P receptor (Cavia porcellus) (UniProt P30547); test: Antagonistic activity against Substance P(6-11) receptor in guinea pig ileum at concentration of 5 uM.; assay type: functional, tissue-based
Method in brief: (§2)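 Distal ileum from Dunkin-Hartley guinea pigs (300-350 g, both sexes) in a Krebs organ bath at 37 °C, gassed with 95% O2/5% CO2. Agonist (SP or SP(6-11)) dose-response curves run on a 3-min cycle with 1-min contact, with and without antagonist. Dose ratio = agonist EC50 with antagonist / EC50 alone. At least two preparations per compound; ratios below 2 taken as insignificant.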

[5] = biological target: Substance-P receptor (Cavia porcellus) (UniProt P30547); test: Antagonistic activity against Substance P receptor in guinea pig ileum at concentration of 5 uM.; assay type: functional, tissue-based; method in brief: as §2

SP [1] [%] | SMILES | Activity [2] | Activity [3] [dose ratio] | further results
< 0.0001 | COC(=O)[C@@H](CCSC)NC(=O)C(Cc1ccccc1)NC(=O)C(Cc1ccccc1)NC(=O)C(Cc1ccccc1)NC(=O)C(Cc1ccccc1)NC(=O)[C@H](CCC(N)=O)NC(=O)[C@H](CCC(N)=O)NC(=O)[C@@H]1CCCN1C(=O)[C@H](CCCCNC(=O)OCc1ccccc1)NC(=O)[C@@H]1CCCN1C(=O)[C@H](CCCN=C(N)N)NC(=O)OCc1ccccc1 (stereo in doubt) | <2 dose ratio | <2 | –
7 | COC(=O)[C@H](CCSC)NC(=O)[C@H](CC(C)C)NC(=O)CNC(=O)[C@H](Cc1ccccc1)NC(=O)[C@H](Cc1ccccc1)NC(=O)[C@H](CCC(N)=O)NC(=O)[C@H](CCC(N)=O)NC(=O)C1CCCN1C(=O)[C@H](CCCCNC(=O)OCc1ccccc1)NC(=O)C1CCCN1C(=O)[C@H](CCCN=C(N)N)NC(=O)OCc1ccccc1 (stereo in doubt) | – | – | –
0 | COC(=O)[C@@H](CCSC)NC(=O)[C@H](CC(C)C)NC(=O)CNC(=O)[C@H](Cc1ccccc1)NC(=O)[C@H](Cc1ccccc1)NC(=O)[C@H](Cc1ccccc1)NC(=O)[C@@H](Cc1ccccc1)NC(=O)[C@@H]1CCCN1C(=O)[C@H](CCCCN)NC(=O)[C@@H]1CCCN1C(=O)[C@@H](N)CCCN=C(N)N | – | – | –
< 0.0001 | COC(=O)[C@@H](CCSC)NC(=O)[C@H](CC(C)C)NC(=O)CNC(=O)[C@H](Cc1ccccc1)NC(=O)[C@H](Cc1ccccc1)NC(=O)[C@H](Cc1ccccc1)NC(=O)[C@@H](Cc1ccccc1)NC(=O)[C@@H]1CCCN1C(=O)[C@H](CCCCNC(=O)OCc1ccccc1)NC(=O)[C@@H]1CCCN1C(=O)[C@H](CCCN=C(N)N)NC(=O)OCc1ccccc1 | – | – | –
6.4 | CSCC[C@@H](NC(=O)[C@H](CC(C)C)NC(=O)CNC(=O)[C@H](Cc1ccccc1)NC(=O)[C@H](Cc1ccccc1)NC(=O)[C@@H](NC(=O)[C@H](NC(=O)[C@@H]1CCCN1C(=O)[C@H](CCCCN)NC(=O)[C@@H]1CCCN1C(=O)[C@@H](N)CCCN=C(N)N)C(C)C)C(C)C)C(=O)O | – | – | –
0.066 | COC(=O)[C@@H](CCSC)NC(=O)[C@H](CC(C)C)NC(=O)CNC(=O)[C@H](Cc1ccccc1)NC(=O)[C@H](Cc1ccccc1)NC(=O)[C@@H]1CCCN1C(=O)[C@H]1CCCN1C(=O)[C@@H]1CCCN1C(=O)[C@H](CCCCN)NC(=O)[C@@H]1CCCN1C(=O)[C@@H](N)CCCN=C(N)N | – | – | –
0.005 | COC(=O)[C@@H](CCSC)NC(=O)[C@H](CC(C)C)NC(=O)CNC(=O)[C@H](Cc1ccccc1)NC(=O)[C@H](Cc1ccccc1)NC(=O)[C@@H](NC(=O)[C@H](NC(=O)[C@@H]1CCCN1C(=O)[C@H](CCCCN)NC(=O)[C@@H]1CCCN1C(=O)[C@@H](N)CCCN=C(N)N)C(C)C)C(C)C | – | – | –
< 0.0001 | CSCC[C@@H](NC(=O)[C@H](CC(C)C)NC(=O)CNC(=O)[C@H](Cc1ccccc1)NC(=O)[C@H](Cc1ccccc1)NC(=O)[C@@H](NC(=O)[C@H](NC(=O)[C@@H]1CCCN1C(=O)[C@H](CCCCNC(=O)OCc1ccccc1)NC(=O)[C@@H]1CCCN1C(=O)[C@H](CCCN=C(N)N)NC(=O)OCc1ccccc1)C(C)C)C(C)C)C(=O)O | – | – | –
63 | CSCC[C@H](NC(=O)[C@H](CC(C)C)NC(=O)CNC(=O)[C@H](Cc1ccccc1)NC(=O)[C@H](Cc1ccccc1)NC(=O)[C@H](CCC(N)=O)NC(=O)[C@H](CCC(N)=O)NC(=O)C1CCCN1C(=O)[C@H](CCCCNC(=O)OCc1ccccc1)NC(=O)C1CCCN1C(=O)[C@H](CCCN=C(N)N)NC(=O)OCc1ccccc1)C(=O)O (stereo in doubt) | – | – | –
0 | COC(=O)[C@H](CCSC)NC(=O)[C@H](Cc1c[nH]c2ccccc12)NC(=O)[C@@H](Cc1c[nH]c2ccccc12)NC(=O)[C@H](Cc1ccccc1)NC(=O)[C@H](Cc1ccccc1)NC(=O)[C@H](CCC(N)=O)NC(=O)[C@H](CCC(N)=O)NC(=O)[C@@H]1CCCN1C(=O)[C@H](CCCCNC(=O)OCc1ccccc1)NC(=O)[C@@H]1CCCN1C(=O)[C@H](CCCN=C(N)N)NC(=O)OCc1ccccc1 | – | – | Activity [4]: < 2 dose ratio; Activity [5]: < 2 dose ratio
15 | CSCC[C@H](NC(=O)[C@H](CC(C)C)NC(=O)CNC(=O)[C@H](Cc1ccccc1)NC(=O)[C@H](Cc1ccccc1)NC(=O)[C@H](CCC(N)=O)NC(=O)[C@H](CCC(N)=O)NC(=O)C1CCCN1C(=O)[C@H](CCCCN)NC(=O)C1CCCN1C(=O)[C@@H](N)CCCN=C(N)N)C(N)=O (stereo in doubt) | – | – | –

The remaining lines, values behind:

SMILES | SP [1] [%] | Activity [2] | Activity [3] [dose ratio] | further results
COC(=O)[C@@H](CCSC)NC(=O)[C@H](CC(C)C)NC(=O)[C@@H](Cc1c[nH]c2ccccc12)NC(=O)[C@@H](Cc1c[nH]c2ccccc12)NC(=O)[C@@H](Cc1c[nH]c2ccccc12)NC(=O)[C@H](CCC(N)=O)NC(=O)[C@H](CCC(N)=O)NC(=O)[C@@H]1CCCN1C(=O)[C@H](CCCCN)NC(=O)[C@@H]1CCCN1C(=O)[C@@H](N)CCCN=C(N)N | – | 3.9 dose ratio and 7.2 dose ratio | 9.9 | –
COC(=O)[C@H](CCSC)NC(=O)[C@H](CC(C)C)NC(=O)CNC(=O)[C@H](Cc1ccccc1)NC(=O)[C@H](Cc1ccccc1)NC(=O)[C@H](NC(=O)[C@H](NC(=O)[C@@H]1CCCN1C(=O)[C@H](CCCCNC(=O)OCc1ccccc1)NC(=O)[C@@H]1CCCN1C(=O)[C@H](CCCN=C(N)N)NC(=O)OCc1ccccc1)C(C)C)C(C)C | – | <2 dose ratio | <2 | –
COC(=O)[C@@H](CCSC)NC(=O)[C@H](CC(C)C)NC(=O)CNC(=O)[C@H]1CCCN1C(=O)[C@H]1CCCN1C(=O)[C@H](CCC(N)=O)NC(=O)[C@H](CCC(N)=O)NC(=O)[C@@H]1CCCN1C(=O)[C@H](CCCCNC(=O)OCc1ccccc1)NC(=O)[C@@H]1CCCN1C(=O)[C@H](CCCN=C(N)N)NC(=O)OCc1ccccc1 | < 0.0001 | <2 dose ratio | <2 | –
COC(=O)[C@H](CCSC)NC(=O)[C@H](CC(C)C)NC(=O)CNC(=O)[C@H](Cc1ccccc1)NC(=O)[C@H](Cc1ccccc1)NC(=O)[C@@H](Cc1ccccc1)NC(=O)[C@@H](Cc1ccccc1)NC(=O)[C@@H]1CCCN1C(=O)[C@H](CCCCNC(=O)OCc1ccccc1)NC(=O)[C@@H]1CCCN1C(=O)[C@H](CCCN=C(N)N)NC(=O)OCc1ccccc1 | – | <2 dose ratio | <2 | –
COC(=O)[C@@H](CCSC)NC(=O)[C@H](CC(C)C)NC(=O)CNC(=O)[C@H](NC(=O)[C@H](NC(=O)[C@H](CCC(N)=O)NC(=O)[C@H](CCC(N)=O)NC(=O)[C@@H]1CCCN1C(=O)[C@H](CCCCNC(=O)OCc1ccccc1)NC(=O)[C@@H]1CCCN1C(=O)[C@H](CCCN=C(N)N)NC(=O)OCc1ccccc1)C(C)C)C(C)C | – | <2 dose ratio | <2 | –
CSCC[C@H](NC(=O)[C@H](CC(C)C)NC(=O)CNC(=O)[C@H](Cc1ccccc1)NC(=O)[C@H](Cc1ccccc1)NC(=O)[C@H](NC(=O)[C@H](NC(=O)[C@@H]1CCCN1C(=O)[C@H](CCCCNC(=O)OCc1ccccc1)NC(=O)[C@@H]1CCCN1C(=O)[C@H](CCCN=C(N)N)NC(=O)OCc1ccccc1)C(C)C)C(C)C)C(=O)O | – | <2 dose ratio | <2 | –
COC(=O)[C@@H](CCSC)NC(=O)[C@H](CC(C)C)NC(=O)[C@@H](Cc1c[nH]c2ccccc12)NC(=O)[C@@H](Cc1c[nH]c2ccccc12)NC(=O)[C@@H](Cc1c[nH]c2ccccc12)NC(=O)[C@H](CCC(N)=O)NC(=O)[C@H](CCC(N)=O)NC(=O)[C@@H]1CCCN1C(=O)[C@H](CCCCNC(=O)OCc1ccccc1)NC(=O)[C@@H]1CCCN1C(=O)[C@@H](N)CCCN=C(N)N | – | 10 dose ratio | 5.6 | –
COC(=O)[C@@H](CCSC)NC(=O)[C@H](CC(C)C)NC(=O)[C@@H](Cc1c[nH]c2ccccc12)NC(=O)[C@@H](Cc1c[nH]c2ccccc12)NC(=O)[C@@H](Cc1c[nH]c2ccccc12)NC(=O)[C@H](CCC(N)=O)NC(=O)[C@H](CCC(N)=O)NC(=O)[C@@H]1CCCN1C(=O)[C@H](CCCCNC(=O)OCc1ccccc1)NC(=O)[C@@H]1CCCN1C(=O)[C@H](CCCN=C(N)N)NC(=O)OCc1ccccc1 | – | <2 dose ratio | <2 | –
CSCC[C@@H](NC(=O)[C@H](CC(C)C)NC(=O)[C@@H](Cc1c[nH]c2ccccc12)NC(=O)[C@@H](Cc1c[nH]c2ccccc12)NC(=O)[C@@H](Cc1c[nH]c2ccccc12)NC(=O)[C@H](CCC(N)=O)NC(=O)[C@H](CCC(N)=O)NC(=O)[C@@H]1CCCN1C(=O)[C@H](CCCCNC(=O)OCc1ccccc1)NC(=O)[C@@H]1CCCN1C(=O)[C@H](CCCN=C(N)N)NC(=O)OCc1ccccc1)C(=O)O | – | <2 dose ratio | – | –
COC(=O)[C@@H](CCSC)NC(=O)[C@H](CC(C)C)NC(=O)CNC(=O)[C@@H](NC(=O)[C@H](NC(=O)[C@H](CCC(N)=O)NC(=O)[C@H](CCC(N)=O)NC(=O)[C@@H]1CCCN1C(=O)[C@H](CCCCNC(=O)OCc1ccccc1)NC(=O)[C@@H]1CCCN1C(=O)[C@H](CCCN=C(N)N)NC(=O)OCc1ccccc1)C(C)C)C(C)C | < 0.0001 | – | – | –
COC(=O)[C@H](CCSC)NC(=O)[C@H](CC(C)C)NC(=O)CNC(=O)[C@H](Cc1ccccc1)NC(=O)[C@H](Cc1ccccc1)NC(=O)[C@@H](Cc1ccccc1)NC(=O)[C@@H](Cc1ccccc1)NC(=O)[C@@H]1CCCN1C(=O)[C@H](CCCCN)NC(=O)[C@@H]1CCCN1C(=O)[C@@H](N)CCCN=C(N)N | – | <2 dose ratio | <2 | –
